Target: T1, Thymidine kinase, cytosolic (Cricetulus griseus, UniProt P09768)
T1 sequence (P09768 whole entry): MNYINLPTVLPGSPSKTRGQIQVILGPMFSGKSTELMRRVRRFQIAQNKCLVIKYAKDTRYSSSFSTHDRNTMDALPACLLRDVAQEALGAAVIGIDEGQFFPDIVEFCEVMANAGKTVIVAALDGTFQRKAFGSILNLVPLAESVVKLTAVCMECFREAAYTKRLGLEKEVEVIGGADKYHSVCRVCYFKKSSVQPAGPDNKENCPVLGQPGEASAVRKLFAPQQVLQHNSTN
Experiment: Competitive inhibition of thymidine kinase in BHK21 (C13) cells using thymidine as substrate assessed as formation of TMP by Lineweaver-Burk plot analysis
Summary of the method: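 BHK21(C13) cells sonicated in 0.05 M NaCl; 100000g supernatant stored in 50% glycerol at 4 °C. Assay in Tris-HCl 0.05 M pH 8.0, ATP 5 mM, MgCl2 2.5 mM, [14C]thymidine at four or more levels from 3.6 to 18 μM, two inhibitor levels plus a no-inhibitor control, duplicates, 10 min at 37 °C. [14C]TMP captured on DEAE-cellulose disks and counted by scintillation; Ki taken from Lineweaver-Burk plots.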

| Ki [µM] | SMILES |
| --- | --- |
| 450 | Nc1cn([C@H]2C[C@H](O)[C@@H](CO)O2)c(=O)[nH]c1=O |
| 72 | CCCCCn1c(=O)c(C)cn([C@H]2C[C@H](O)[C@@H](CO)O2)c1=O |
| 250 | CC(=O)NCCNC[C@H]1O[C@@H](n2cc(C)c(=O)[nH]c2=O)C[C@@H]1O |
| 900 | CC(=O)N(C)CCN(C)C[C@H]1O[C@@H](n2cc(C)c(=O)[nH]c2=O)C[C@@H]1O |
| 270 | CCCCNC[C@H]1O[C@@H](n2cc(C)c(=O)[nH]c2=O)C[C@@H]1O |
| 160 | CCC(=O)NCC(O)[C@H]1O[C@@H](n2cc(C)c(=O)[nH]c2=O)C[C@@H]1O (stereo partly drawn) |
| 180 | CCCCCCNC[C@H]1O[C@@H](n2cc(C)c(=O)[nH]c2=O)C[C@@H]1O |
| 12 | CCS[C@H]1C[C@H](n2cc(C)c(=O)[nH]c2=O)O[C@@H]1CO |
| 500 | Cc1cn([C@H]2C[C@H](O)[C@@H](CSCCC(=O)O)O2)c(=O)[nH]c1=O |
| 270 | CC(=O)NCC(O)[C@H]1O[C@@H](n2cc(C)c(=O)[nH]c2=O)C[C@@H]1O (stereo partly drawn) |
| 2500 | CC(=O)N[C@H]1C[C@H](n2cc(C)c(=O)[nH]c2=O)O[C@@H]1CO |
| 800 | Cc1cn([C@H]2C[C@H](O)[C@@H](CSCCO)O2)c(=O)[nH]c1=O |
| 4400 | CCCCCCN(C[C@H]1O[C@@H](n2cc(C)c(=O)[nH]c2=O)C[C@@H]1O)C(C)=O |
| 1200 | Cc1cn([C@H]2C[C@H](O)[C@@H](CSCCCC(=O)O)O2)c(=O)[nH]c1=O |
| 190 | CCNC[C@H]1O[C@@H](n2cc(C)c(=O)[nH]c2=O)C[C@@H]1O |
| 220 | N#Cc1cn([C@H]2C[C@H](O)[C@@H](CO)O2)c(=O)[nH]c1=O |
| 1700 | NCc1cn([C@H]2C[C@H](O)[C@@H](CO)O2)c(=O)[nH]c1=O |
| 6500 | CC(=O)NC[C@H]1O[C@@H](n2cc(C)c(=O)[nH]c2=O)C[C@@H]1O [N-[(2R,5R)-3-Hydroxy-5-(5-methyl-2,4-dioxo-3,4-dihydro-2H-pyrimidin-1-yl)-tetrahydro-furan-2-ylmethyl]-acetamide] |

Source: BindingDB's records for doi:10.1021/jm00192a005 (1979)
